Data set [1] deals with T1, Estrogen receptor (Homo sapiens) (UniProt P03372).
T1 sequence (whole entry): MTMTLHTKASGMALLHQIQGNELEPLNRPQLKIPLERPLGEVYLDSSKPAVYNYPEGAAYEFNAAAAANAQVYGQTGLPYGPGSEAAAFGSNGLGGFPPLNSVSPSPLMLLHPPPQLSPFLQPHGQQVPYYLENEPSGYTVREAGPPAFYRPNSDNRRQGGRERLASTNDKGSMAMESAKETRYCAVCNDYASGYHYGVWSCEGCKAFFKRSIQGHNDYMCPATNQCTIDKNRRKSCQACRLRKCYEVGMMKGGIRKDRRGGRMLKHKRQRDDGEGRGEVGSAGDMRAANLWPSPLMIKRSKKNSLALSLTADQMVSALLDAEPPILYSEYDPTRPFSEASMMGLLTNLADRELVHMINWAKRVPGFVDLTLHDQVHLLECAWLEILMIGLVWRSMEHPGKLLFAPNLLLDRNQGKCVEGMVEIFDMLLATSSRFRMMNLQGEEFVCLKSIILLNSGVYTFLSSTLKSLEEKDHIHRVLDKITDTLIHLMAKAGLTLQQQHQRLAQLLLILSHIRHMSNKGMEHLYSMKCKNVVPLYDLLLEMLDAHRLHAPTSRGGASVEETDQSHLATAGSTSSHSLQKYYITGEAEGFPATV
Briefly: Inhibition of ERalpha in human MCF7:WS8 cells assessed as increase in degradation of ERalpha incubated for 24 hrs by In-Cell Western assay relative to control. In kind it is cell-based. The method in brief:
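MCF7:WS8 cells were estrogen-stripped for 2 days and plated at 2.5 × 10^4 per well. After 48 h they were treated for 24 h. ERα was detected by in-cell western (H10 antibody), with signal normalized to CellTag 700.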

The test system of another data set is MCF7:TAM1. Briefly: Cytotoxicity against human MCF7:TAM1 3D spheroid cells assessed as reduction in tumor cell viability at 10 nM incubated for 14 days by celltiter-glo 3D cell viability assay.
Data set [2] concerns the target T2, Estrogen receptor (Homo sapiens, UniProt P03372).
T2 sequence (P03372 whole entry): T1 sequence (whole entry)
Description: Antagonist activity at ERalpha in human MCF7:WS8 cells incubated for 18 hrs by dual luciferase reporter gene assay relative to control. In kind it is cell-based. Summed up:
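MCF7:WS8 cells were estrogen-deprived for 3 days (phenol red-free RPMI, stripped FBS), then plated and grown 24 h. They were co-transfected for 6 h with a 3×vitellogenin ERE-firefly luciferase plasmid and a pRL-TK Renilla plasmid. Compounds were given in competition with 1 nM E2 for 18 h, then dual luciferase was read.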

Data set [3] is described as follows: Antiproliferative activity against human MCF7:WS8 cells assessed as reduction in cell viability incubated for 5 days by Hoechst 33258 dye based assay. The data set is classed as functional. Conditions: MCF7:WS8, 120 h. The method in brief:
(§1)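 Cells were seeded at 5000 per well; MCF7:WS8 had been estrogen-stripped for 2 days first. Compounds were serially diluted in DMSO, with 0.01% DMSO as vehicle. The medium was removed on day 5 (MCF7:WS8) or day 7 (MCF7:5C), and cells were lysed by freezing at −80 °C overnight. DNA was measured by Hoechst 33258 fluorescence. Maximum efficacy was normalized to vehicle (0%) and no cells (100%); at least three biological replicates.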

Data set [4] can be described thus: Drug concentration in C57BL/6 mouse brain at 100 mg/kg, po measured after 2 hrs by LC/MS-MS analysis. To be noted: read-out: Drug uptake. The data set is classed as ADME, organism-based. Summed up:
(§2)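 PK screen in female C57BL/6 mice (N = 3 per time point). Dosed by gavage at 100 mg/kg in HPβD/PEG-400. Plasma and brain were taken from perfused mice at 30 and 120 min. Quantified by LC-MS/MS in MRM mode, with standard curves in each matrix and a common internal standard. Values are mean and s.d.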

For data set [5], the species on record is Homo sapiens. Briefly: Cytotoxicity against human MCF7:WS8 3D spheroid cells assessed as reduction in tumor cell viability at 10 nM incubated for 14 days by celltiter-glo 3D cell viability assay.
The target of data set [6] is T2, Estrogen receptor. Briefly: Inhibition of ERalpha in human MCF7:WS8 cells assessed as increase in degradation of ERalpha incubated for 24 hrs by In-Cell Western assay. In kind it is cell-based. The method in brief: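 MCF7:WS8 cells were estrogen-stripped for 2 days and plated at 2.5 × 10^4 per well. ERα was detected by in-cell western (H10 antibody), with signal normalized to CellTag 700.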

Data set [7] in a line: Drug concentration in C57BL/6 mouse brain at 100 mg/kg, po measured after 0.5 hrs by LC/MS-MS analysis. The data set is classed as ADME, organism-based. Conditions: read-out: Drug uptake. The method in brief:
as §2

The species named for data set [8] is Homo sapiens. Briefly: Cytotoxicity against human MCF7:WS8 3D spheroid cells assessed as reduction in tumor spheroid size at 10 nM incubated for 14 days.
The nature of data set [9]: (§3) Antiproliferative activity against human MCF7:5C cells assessed as reduction in cell viability incubated for 7 days by Hoechst 33258 dye based assay relative to control. In kind it is functional. Conditions: 168 h. The method in brief:
as §1

Another data set is described as follows: cells. To be noted: Homo sapiens, MCF7:5C, 168 h, read-out: pIC50 (converted).
A short description of data set [10]: Plasma concentration in C57BL/6 mouse at 100 mg/kg, po measured after 0.5 hrs by LC/MS-MS analysis. In kind it is ADME, organism-based. Summed up:
as §2

The nature of data set [11]: Antiproliferative activity against human MCF7:WS8 cells assessed as reduction in cell viability incubated for 5 days by Hoechst 33258 dye based assay relative to control. The data set is classed as functional. Conditions: MCF7:WS8, 120 h. Summed up: as §1
A short description of data set [12]: Plasma concentration in C57BL/6 mouse at 100 mg/kg, po measured after 2 hrs by LC/MS-MS analysis. The data set is classed as ADME, organism-based. Summed up:
as §2

Data set [13] is filed under the species Homo sapiens. The data set is described as §3. In kind it is functional. Summed up:
as §1

The target in data set [14] is T1, Estrogen receptor (Homo sapiens). Description: Induction of degradation of ERalpha in human MCF7:WS8 cells at 100 nM in presence of MG-132 incubated for 24 hrs by Western blot analysis. In kind it is cell-based.
In data set [15] the test system is T47D. Description: Cytotoxicity against human T47D 3D spheroid cells harboring Y537S mutant assessed as reduction in tumor cell viability at 10 nM incubated for 14 days by celltiter-glo 3D cell viability assay. For orientation: ATP-based viability assays read luminescence as a measure of living cells.
For data set [16], the system named is T47D. Description: Cytotoxicity against human T47D 3D spheroid cells assessed as reduction in tumor cell viability at 10 nM incubated for 14 days by celltiter-glo 3D cell viability assay.
Data set [17] relates to T47D. Briefly: Cytotoxicity against human T47D 3D spheroid cells harboring D538G mutant assessed as reduction in tumor cell viability at 10 nM incubated for 14 days by celltiter-glo 3D cell viability assay.
Another data set has as its system Rattus norvegicus. Briefly: Induction of uterotrophic activity in Sprague-Dawley rat assessed as increase in uterine weight at 10 mg/kg, po administered for 3 days and measured after 24 hrs of last dosing by hematoxylin eosin staining based imaging analysis. The data set is classed as functional, organism-based. The method in brief:
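Female Sprague-Dawley rats were dosed from day 19 of age once daily for 3 days: 10 mg/kg p.o. in 2% Tween 80/0.5% methylcellulose. EE2 (0.1 mg/kg p.o., peanut oil) was the positive control. Uteri were excised and weighed 24 h after the last dose; one half was fixed in 4% paraformaldehyde for H&E histology.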

Data set [18] relates to Mus musculus. Briefly: In vivo degradation of ERalpha in C57BL/6 mouse at 50 mg/kg, po measured after 7 hrs by Western blot analysis. The data set is classed as functional, organism-based. The method in brief: (§4)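 Female C57BL/6J mice aged 9–12 weeks were dosed at 50 mg/kg p.o. in PEG 400/10% HPCD (1:9 v/v). Regimens were a single dose with sacrifice at 5 h, or 3 daily doses with sacrifice 5 h (n = 5) or 7 h (n = 6) after the last dose. Ovaries and uterus were homogenized, 20 μg protein was run by SDS-PAGE, and the blot was probed for ERα and normalized to β-actin.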

For data set [19], the system named is Mus musculus. Description: In vivo degradation of ERalpha in C57BL/6 mouse at 50 mg/kg, po administered for 3 days and measured on day 3 by Western blot analysis. In kind it is functional, organism-based. The method in brief: as §4
Background: A western blot detects proteins with antibodies after separation by electrophoresis.

Active and inactive are the calls of the source. The calls are words filed in the database; no cut-off is given here.

For `Cc1cc(F)cc(C)c1C(=O)c1sc2cc(O)ccc2c1Oc1ccc(OCCN2CC(CF)C2)cc1`, the Efficacy in [1] came to 85%. For the same compound, the result in the data set with MCF7:TAM1, in the data set filed under Homo sapiens [5] and in the data set listed under Homo sapiens [8] was Active. Further, the IC50 was 3.5 nM at Estrogen receptor [2], 0.468 nM in [3], 1.41 nM at Estrogen receptor [6] and 2.14 nM in the data set “cells”. The concentration at 2 h in data set [4] came to 588 nM; in [12], 659 nM. The figures for the concentration at 0.5 h in [7] and in [10] were 750 nM and 786 nM, respectively. In addition, the Emax in data set [9] is 47%; in [11], 73%.

For the compound `O=C(c1ccc(OCCN2CCCCC2)cc1)c1c(-c2ccc(O)cc2)sc2cc(O)ccc12` [RALOXIFENE], the IC50 in data set [3] is 2.4 nM. Besides, the Emax result in the data set filed under Homo sapiens [13] was “inactive”. The Emax in data set [11] is 69%.

As for `CCNCCc1ccc(CN(CC)c2cc(OC)ccc2[C@@H]2CCc3cc(O)ccc3C2)cc1`, the result in [14] was Active.

Regarding `Cc1cc(F)cc(C)c1C(=O)c1sc2cc(O)ccc2c1Oc1ccc(OCCN2CC[C@@H](CF)C2)cc1`, the Efficacy in data set [1] was determined as 84%. The IC50 is 12 nM against Estrogen receptor [2], 0.631 nM in data set [3], 5.89 nM at Estrogen receptor [6] and 1.07 nM in the data set “cells”. Besides, the concentration at 2 h in data set [4] turned out to be 276 nM; in data set [12], 163 nM. Also, the figures for the concentration at 0.5 h in data set [7] and in data set [10] were 121 nM and 211 nM, respectively. For the same compound, the Emax came to 34% in data set [9] and 66% in [11].

As to `Cc1ccc(C(=O)c2sc3cc(O)ccc3c2Oc2ccc(OCCN3CC(CF)C3)cc2)c(C)c1`, the Efficacy in [1] worked out at 83%. Besides, the IC50 at Estrogen receptor [2] is 7.4 nM; in data set [3], 0.155 nM; at Estrogen receptor [6] it was 1.45 nM; in “cells”, 0.38 nM. In addition, the Emax came to 42% in data set [9] and 68% in data set [11].

As to `CC/C(=C(\c1ccc(O)cc1)c1ccc(OCCN(C)C)cc1)c1ccccc1`, the result in the data set with T47D [15], in the data set on T47D [16] and in the data set on T47D [17] was Active.

For the compound `O=C(c1ccc(F)cc1)c1sc2cc(O)ccc2c1Oc1ccc(OCCN2CC(CF)C2)cc1`, in data set [1], the Efficacy was found to be 89%. In addition, the IC50 against Estrogen receptor [2] is 28 nM; in [3] it was 1.02 nM; on Estrogen receptor [6] it was 1.23 nM; in “cells”, 0.447 nM. The result in the data set filed under Homo sapiens [5] and in the data set listed under Homo sapiens [8] was Active. Further, the Emax stood at 46% in data set [9] and 67% in [11].

As to `Cc1ccccc1C(=O)c1sc2cc(O)ccc2c1Oc1ccc(OC2CN(CCCF)C2)cc1`, the Efficacy in data set [1] stood at 82%. The IC50 was 2.1 nM against Estrogen receptor [2], 0.145 nM in data set [3], 2.57 nM at Estrogen receptor [6] and 2.82 nM in “cells”. For the same compound, the outcome in the data set listed under Homo sapiens [5] and in the data set listed under Homo sapiens [8] was Active. In addition, the Emax in [9] was determined as 59%; in data set [11] it was 67%.

As to `CC1=C(c2cccc(O)c2)[C@H](c2ccc(OCCN3CC(CF)C3)cc2)Oc2ccc(O)cc21`, the result in the data set on T47D [15], in the data set with T47D [16] and in the data set on T47D [17] was Active.

As to `Cc1c(-c2ccc(O)cc2)n(Cc2ccc(OCCN3CCCCCC3)cc2)c2ccc(O)cc12`, the outcome with Rattus norvegicus was inactive.

On to `Cc1cc(O)ccc1C(=O)c1sc2cc(O)ccc2c1Oc1ccc(OCCN2CC(CF)C2)cc1`, for which, in data set [1], the Efficacy was 90%. The IC50 at Estrogen receptor [2] was 14 nM; in data set [3] it was 0.575 nM; on Estrogen receptor [6] it was 5.13 nM; in “cells” it was 0.12 nM. Further, the Emax in data set [9] was 36%; in data set [11] it was 78%.

In the case of `Cc1ccccc1C(=O)c1sc2cc(O)ccc2c1Oc1ccc(OCCN2CC(CF)C2)cc1`, the Efficacy in [1] worked out at 92%. Also, the IC50 is 1.5 nM on Estrogen receptor [2], 1.07 nM in data set [3], 0.955 nM at Estrogen receptor [6] and 0.955 nM in the data set “cells”. Moreover, the Emax is 40% in [9] and 72% in data set [11].

Take `Cc1ccccc1C(=O)c1sc2cc(O)ccc2c1Oc1ccc(OCCN2CCCCC2)cc1`: in data set [3], the IC50 was 0.407 nM. Moreover, the Emax entry in the data set filed under Homo sapiens [13] was “inactive”. Further, in data set [11], the Emax stood at 68%.

For the compound `Cc1cc(Cl)cc(C)c1C(=O)c1sc2cc(O)ccc2c1Oc1ccc(/C=C/C(=O)O)cc1`, the outcome (in data set [14]; with Mus musculus [18]; in the data set on Mus musculus [19]) was Active.

For the origin of these results see ChEMBL document CHEMBL4354825, “Design and Synthesis of Basic Selective Estrogen Receptor Degraders for Endocrine Therapy Resistant Breast Cancer” (J Med Chem, 2019).
